Converted amounts (≈) assume the structure as drawn.
Key:
Format in all cases: functional
Fusarium verticillioides [1] = experiment: Antifungal activity against Fusarium moniliforme after 48 hrs by cup diffusion method
Fusarium verticillioides [2] = experiment: Antifungal activity against Fusarium moniliforme at 20 ug after 48 hrs by cup diffusion method; conditions: read-out: IZ
Summary of the method: (§1)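 Cup diffusion on 9 cm plates seeded with 1 × 10⁶ cfu of fungi, with spores adjusted to at least 1 × 10⁶ cfu/ml in potato dextrose broth. Compound in DMF was placed in 5 mm agar cups and left 1 h to diffuse. Plates were incubated at 28 °C for 48 h and the inhibition zone read in mm. DMF was the negative control.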

Staphylococcus aureus [3] = experiment: Antibacterial activity against Staphylococcus aureus MTCC 737 after 24 hrs by cup diffusion method; conditions: MTCC 737, 24 h
Pseudomonas aeruginosa [4] = experiment: Antibacterial activity against Pseudomonas aeruginosa MTCC 1688 at 20 ug after 24 hrs by cup diffusion method; conditions: MTCC 1688, 24 h, read-out: IZ
Summary of the method: (§2)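 Agar cup diffusion. Plates of sterile medium in 9 cm dishes were seeded with 1 × 10⁵ cfu of bacteria, with the suspension adjusted to at least 1 × 10⁵ cfu/ml in nutrient broth. Compound in DMF was placed in 5 mm cups and pre-diffused for 1 h. Plates were incubated at 37 °C for 24 h and the inhibition zone measured in mm. DMF served as negative control.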

Aspergillus flavus [5] = experiment: Antifungal activity against Aspergillus flavus after 48 hrs by cup diffusion method
Aspergillus niger [6] = experiment: Antifungal activity against Aspergillus niger at 20 ug after 48 hrs by cup diffusion method; conditions: read-out: IZ; summary of the method: as §1
Fusarium oxysporum [7] = experiment: Antifungal activity against Fusarium oxysporum at 20 ug after 48 hrs by cup diffusion method; conditions: read-out: IZ; summary of the method: as §1
Escherichia coli [8] = experiment: Antibacterial activity against Escherichia coli MTCC 443 after 24 hrs by cup diffusion method; conditions: MTCC 443, 24 h
Fusarium oxysporum [9] = experiment: Antifungal activity against Fusarium oxysporum after 48 hrs by cup diffusion method
Aspergillus flavus [10] = experiment: Antifungal activity against Aspergillus flavus at 20 ug after 48 hrs by cup diffusion method; conditions: read-out: IZ; summary of the method: as §1
Aspergillus niger [11] = experiment: Antifungal activity against Aspergillus niger after 48 hrs by cup diffusion method
Klebsiella pneumoniae [12] = experiment: Antibacterial activity against Klebsiella pneumoniae […] after 24 hrs by cup diffusion method
Pseudomonas aeruginosa [13] = experiment: Antibacterial activity against Pseudomonas aeruginosa MTCC 1688 after 24 hrs by cup diffusion method; conditions: MTCC 1688, 24 h
Escherichia coli [14] = experiment: Antibacterial activity against Escherichia coli MTCC 443 at 20 ug after 24 hrs by cup diffusion method; conditions: MTCC 443, 24 h, read-out: IZ; summary of the method: as §2
Staphylococcus aureus [15] = experiment: Antibacterial activity against Staphylococcus aureus MTCC 737 at 20 ug after 24 hrs by cup diffusion method; conditions: MTCC 737, 24 h, read-out: IZ; summary of the method: as §2
Klebsiella pneumoniae [16] = experiment: Antibacterial activity against Klebsiella pneumoniae […] at 20 ug after 24 hrs by cup diffusion method; conditions: read-out: IZ; summary of the method: as §2

OCC1CCC(c2ccc3c(c2)CCC3)=NO1 (stereo not given)
MIC (Fusarium verticillioides [1]): 35 µg/mL (≈ 151 µM)
zone of inhibition at 20 µg/disc (Fusarium verticillioides [2]): 13.7 mm
MIC (Staphylococcus aureus [3]): 20 µg/mL (≈ 86.5 µM)
zone of inhibition at 20 µg/disc (Pseudomonas aeruginosa [4]): 13.7 mm
MIC (Aspergillus flavus [5]): 30 µg/mL (≈ 130 µM)
zone of inhibition at 20 µg/disc (Aspergillus niger [6]): 7.66 mm
zone of inhibition at 20 µg/disc (Fusarium oxysporum [7]): 18.8 mm
MIC (Escherichia coli [8]): 35 µg/mL (≈ 151 µM)
MIC (Fusarium oxysporum [9]): 25 µg/mL (≈ 108 µM)
zone of inhibition at 20 µg/disc (Aspergillus flavus [10]): 9.83 mm
MIC (Aspergillus niger [11]): 30 µg/mL (≈ 130 µM)
MIC (Klebsiella pneumoniae [12]): 25 µg/mL (≈ 108 µM)
MIC (Pseudomonas aeruginosa [13]): 20 µg/mL (≈ 86.5 µM)
zone of inhibition at 20 µg/disc (Escherichia coli [14]): 10.5 mm
zone of inhibition at 20 µg/disc (Staphylococcus aureus [15]): 10.7 mm
zone of inhibition at 20 µg/disc (Klebsiella pneumoniae [16]): 17.7 mm

COc1ccc(C2=NOC(C#N)CC2)cc1 (stereo not given)
MIC (Fusarium verticillioides [1]): 35 µg/mL (≈ 162 µM)
zone of inhibition at 20 µg/disc (Fusarium verticillioides [2]): 13.4 mm
MIC (Staphylococcus aureus [3]): 10 µg/mL (≈ 46.2 µM)
zone of inhibition at 20 µg/disc (Pseudomonas aeruginosa [4]): 12.2 mm
MIC (Aspergillus flavus [5]): 35 µg/mL (≈ 162 µM)
zone of inhibition at 20 µg/disc (Aspergillus niger [6]): 9.5 mm
zone of inhibition at 20 µg/disc (Fusarium oxysporum [7]): 18.5 mm
MIC (Escherichia coli [8]): 25 µg/mL (≈ 116 µM)
MIC (Fusarium oxysporum [9]): 30 µg/mL (≈ 139 µM)
zone of inhibition at 20 µg/disc (Aspergillus flavus [10]): 8.5 mm
MIC (Aspergillus niger [11]): 40 µg/mL (≈ 185 µM)
MIC (Klebsiella pneumoniae [12]): 15 µg/mL (≈ 69.4 µM)
MIC (Pseudomonas aeruginosa [13]): 15 µg/mL (≈ 69.4 µM)
zone of inhibition at 20 µg/disc (Escherichia coli [14]): 10.2 mm
zone of inhibition at 20 µg/disc (Staphylococcus aureus [15]): 9.5 mm
zone of inhibition at 20 µg/disc (Klebsiella pneumoniae [16]): 6.66 mm

CC1(C)S[C@@H]2[C@H](NC(=O)Cc3ccccc3)C(=O)N2[C@H]1C(=O)O [PENICILLIN G]
zone of inhibition at 20 µg/disc (Pseudomonas aeruginosa [4]): 0 mm
zone of inhibition at 20 µg/disc (Escherichia coli [14]): 0 mm
zone of inhibition at 20 µg/disc (Staphylococcus aureus [15]): 9.38 mm
zone of inhibition at 20 µg/disc (Klebsiella pneumoniae [16]): 0 mm

Cc1ccc(C2=NOC(CO)CC2)cc1C (stereo not given)
MIC (Fusarium verticillioides [1]): 35 µg/mL (≈ 160 µM)
zone of inhibition at 20 µg/disc (Fusarium verticillioides [2]): 14.7 mm
MIC (Staphylococcus aureus [3]): 15 µg/mL (≈ 68.4 µM)
zone of inhibition at 20 µg/disc (Pseudomonas aeruginosa [4]): 12.8 mm
MIC (Aspergillus flavus [5]): 35 µg/mL (≈ 160 µM)
zone of inhibition at 20 µg/disc (Aspergillus niger [6]): 10.7 mm
zone of inhibition at 20 µg/disc (Fusarium oxysporum [7]): 19.8 mm
MIC (Escherichia coli [8]): 25 µg/mL (≈ 114 µM)
MIC (Fusarium oxysporum [9]): 25 µg/mL (≈ 114 µM)
zone of inhibition at 20 µg/disc (Aspergillus flavus [10]): 8.66 mm
MIC (Aspergillus niger [11]): 30 µg/mL (≈ 137 µM)
MIC (Klebsiella pneumoniae [12]): 20 µg/mL (≈ 91.2 µM)
MIC (Pseudomonas aeruginosa [13]): 25 µg/mL (≈ 114 µM)
zone of inhibition at 20 µg/disc (Escherichia coli [14]): 13.7 mm
zone of inhibition at 20 µg/disc (Staphylococcus aureus [15]): 14.8 mm
zone of inhibition at 20 µg/disc (Klebsiella pneumoniae [16]): 17.7 mm

CCOC(=O)C1CCC(c2ccc(OC)c(OC)c2)=NO1 (stereo not given)
MIC (Fusarium verticillioides [1]): 30 µg/mL (≈ 102 µM)
zone of inhibition at 20 µg/disc (Fusarium verticillioides [2]): 11.7 mm
MIC (Staphylococcus aureus [3]): 15 µg/mL (≈ 51.1 µM)
zone of inhibition at 20 µg/disc (Pseudomonas aeruginosa [4]): 25.7 mm
MIC (Aspergillus flavus [5]): 35 µg/mL (≈ 119 µM)
zone of inhibition at 20 µg/disc (Aspergillus niger [6]): 8 mm
zone of inhibition at 20 µg/disc (Fusarium oxysporum [7]): 16.7 mm
MIC (Escherichia coli [8]): 30 µg/mL (≈ 102 µM)
MIC (Fusarium oxysporum [9]): 35 µg/mL (≈ 119 µM)
zone of inhibition at 20 µg/disc (Aspergillus flavus [10]): 9.66 mm
MIC (Aspergillus niger [11]): 35 µg/mL (≈ 119 µM)
MIC (Klebsiella pneumoniae [12]): 20 µg/mL (≈ 68.2 µM)
MIC (Pseudomonas aeruginosa [13]): 15 µg/mL (≈ 51.1 µM)
zone of inhibition at 20 µg/disc (Escherichia coli [14]): 14.7 mm
zone of inhibition at 20 µg/disc (Staphylococcus aureus [15]): 16.5 mm
zone of inhibition at 20 µg/disc (Klebsiella pneumoniae [16]): 20.7 mm

Cc1ccc(C2=NOC(CCl)CC2)cc1C (stereo not given)
MIC (Fusarium verticillioides [1]): 20 µg/mL (≈ 84.1 µM)
zone of inhibition at 20 µg/disc (Fusarium verticillioides [2]): 11.5 mm
MIC (Staphylococcus aureus [3]): 10 µg/mL (≈ 42.1 µM)
zone of inhibition at 20 µg/disc (Pseudomonas aeruginosa [4]): 17.6 mm
MIC (Aspergillus flavus [5]): 15 µg/mL (≈ 63.1 µM)
zone of inhibition at 20 µg/disc (Aspergillus niger [6]): 8.5 mm
zone of inhibition at 20 µg/disc (Fusarium oxysporum [7]): 20.7 mm
MIC (Escherichia coli [8]): 20 µg/mL (≈ 84.1 µM)
MIC (Fusarium oxysporum [9]): 10 µg/mL (≈ 42.1 µM)
zone of inhibition at 20 µg/disc (Aspergillus flavus [10]): 9.5 mm
MIC (Aspergillus niger [11]): 15 µg/mL (≈ 63.1 µM)
MIC (Klebsiella pneumoniae [12]): 15 µg/mL (≈ 63.1 µM)
MIC (Pseudomonas aeruginosa [13]): 15 µg/mL (≈ 63.1 µM)
zone of inhibition at 20 µg/disc (Escherichia coli [14]): 14.8 mm
zone of inhibition at 20 µg/disc (Staphylococcus aureus [15]): 20.7 mm
zone of inhibition at 20 µg/disc (Klebsiella pneumoniae [16]): 15.8 mm

N#CC1CCC(c2ccc3c(c2)CCC3)=NO1 (stereo not given)
MIC (Fusarium verticillioides [1]): 40 µg/mL (≈ 177 µM)
zone of inhibition at 20 µg/disc (Fusarium verticillioides [2]): 13.5 mm
MIC (Staphylococcus aureus [3]): 15 µg/mL (≈ 66.3 µM)
zone of inhibition at 20 µg/disc (Pseudomonas aeruginosa [4]): 31.5 mm
MIC (Aspergillus flavus [5]): 40 µg/mL (≈ 177 µM)
zone of inhibition at 20 µg/disc (Aspergillus niger [6]): 10.7 mm
zone of inhibition at 20 µg/disc (Fusarium oxysporum [7]): 17.7 mm
MIC (Escherichia coli [8]): 25 µg/mL (≈ 110 µM)
MIC (Fusarium oxysporum [9]): 35 µg/mL (≈ 155 µM)
zone of inhibition at 20 µg/disc (Aspergillus flavus [10]): 9.5 mm
MIC (Aspergillus niger [11]): 35 µg/mL (≈ 155 µM)
MIC (Klebsiella pneumoniae [12]): 20 µg/mL (≈ 88.4 µM)
MIC (Pseudomonas aeruginosa [13]): 15 µg/mL (≈ 66.3 µM)
zone of inhibition at 20 µg/disc (Escherichia coli [14]): 15.5 mm
zone of inhibition at 20 µg/disc (Staphylococcus aureus [15]): 17.7 mm
zone of inhibition at 20 µg/disc (Klebsiella pneumoniae [16]): 23.8 mm

Source: ChEMBL document CHEMBL1152843, “Synthesis of new series of 5,6-dihydro-4H-1,2-oxazines via hetero Diels-Alder reaction and evaluation of antimicrobial activity” (2009)
